From PubChem
HSF1 activator – HSF-1 activators, primary screen, NIH3T3-HGL cells, MG132 stress, luminescence, single point; NIH3T3-HGL HSF-1 luciferase reporter, 8 h; 100% = twice DMSO control signal; activation, % at 9 µM; 1.7% of 300,000 active;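 active = mean replicate activation of at least 50% with a set share of replicates each reaching 50%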;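 note: 0% = median of the neutral control wells and 100% = twice that signal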
Jurkat NFkB inh – inhibitors of induced NF-kB luciferase reporter, primary screen, TCR NF-kB activation inhibitor project, cell-based, luminescence, uHTS. 0.53% of 330,000 active. AID 435003, 2010. inhibition, % at 4 µM. Jurkat, PMA/ionomycin-induced NF-kB luciferase reporter; in the data active = inhibition above about 50%
HSF1 inh – HSF1 inhibitors in luciferase reporter cells, primary screen, cell-based, NIH3T3, luminescence. NIH3T3-HGL HSE-luciferase, MG132-induced, luminescence 8 h; stronger effect = lower value. activity change, negative = inhibition, % at 7.5 µM (by protocol). 0.77% of 300,000 active. AID 2098, 2009;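 active = more than half of replicate wells show activity change below -50%, luminescence cut by over half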;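 note: luciferase reports HSF-1 transcriptional activity via heat shock element; 0% = median of DMSO wells and -100% = zero luminescence signal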
GPR7 antagonist – GPR7 receptor antagonists, primary screen, cell-based, fluorescence, single concentration; Neuropeptides B/W receptor type 1 (Homo sapiens), P48145; GPR7-expressing cells, fluorescence antagonist assay; inhibition, % at 4.4 µM; 1.1% of 290,000 active; AID 1861, 2009; in the data active = inhibition above about 16%, passing the limit was not always enough;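 note: cells stimulated with the agonist NPW; 0% = agonist with vehicle and 100% = vehicle without agonist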
Target sequence (P48145 whole entry, looked up): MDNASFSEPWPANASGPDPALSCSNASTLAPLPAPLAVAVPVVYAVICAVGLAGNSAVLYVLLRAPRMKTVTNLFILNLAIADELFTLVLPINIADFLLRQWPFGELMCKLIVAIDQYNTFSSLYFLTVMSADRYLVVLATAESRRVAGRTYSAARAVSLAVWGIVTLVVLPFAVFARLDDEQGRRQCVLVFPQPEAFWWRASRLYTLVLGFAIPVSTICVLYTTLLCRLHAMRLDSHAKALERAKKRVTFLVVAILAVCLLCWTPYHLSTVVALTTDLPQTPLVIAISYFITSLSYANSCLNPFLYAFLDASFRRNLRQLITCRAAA
T cruzi repl – inhibitors of intracellular T. cruzi growth, primary screen, luminescence, NIH3T3 host cells | AID 1885, 2009 | inhibition, % (concentration not given with the values) | 1.4% of 300,000 active | T. cruzi beta-gal in NIH3T3, 90 h;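 active = mean inhibition across valid replicates above about 55%, limit read from the data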;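 note: signal also drops with host cell toxicity which is not excluded here; 0% = plate median of DMSO wells and 100% = zero luminescence signal; higher percent means less beta-gal luminescence so fewer parasites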
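System: mouse NIH/3T3 fibroblasts infected with β-gal-expressing T. cruzi Tulahuen C4 / Input: NIH/3T3 cells, 5,000 per well / Buffer or medium: Low-serum DMEM with 2% FBS / Probe or stimulus: 5000 reporter trypomastigotes per well / Schedule: ≥90 h infection period, 3 h prior cell attachment / Measured by: GalScreen luminescence, 60 min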
697 NFkB inh – inhibitors of PMA/ionomycin-induced NF-kB reporter, 697 cells, primary screen, B-cell NF-kB inhibitor project, cell-based, luminescence, uHTS; inhibition, % at 4 µM; 0.33% of 330,000 active; 697 B-cell NF-kB luciferase reporter, 16 h; AID 435022, 2010; in the data active = inhibition above about 35%
GPR7 antag conf – GPR7 receptor antagonists, confirmation, cell-based, fluorescence, single concentration; shares compounds with GPR7 antagonist; GPR7-expressing cells, calcium fluorescence antagonist mode; inhibition, % at 4.4 µM; 52% of 2,400 active; in the data active = inhibition above about 24%;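 note: stimulated with the GPR7 agonist NPW; 0% = agonist plus vehicle and 100% = vehicle alone without agonist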
MCHR1 antag – MCHR1 antagonists in cells, counter-screen for GPR7 antagonist project, cell-based, fluorescence, human. shares compounds with GPR7 antagonist. MCHR1-expressing cells, fluorescence antagonist assay. inhibition, % at 4.4 µM. 62% of 2,400 active; in the data active = inhibition above about 22%;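 note: 0% = vehicle with agonist and 100% = vehicle without agonist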
* marks the source's active call; other numbers are inactive results; ? = inconclusive; · = no result given. The list is not random: actives were taken first. Their share in the collection is about 4.8%.

SMILES	HSF1 activator	Jurkat NFkB inh	HSF1 inh	GPR7 antagonist	T cruzi repl	697 NFkB inh	GPR7 antag conf	MCHR1 antag
O=c1[nH]c2ccccc2c(O)c1Cc1ccccc1	10	-7	-6	22*	-6	-17	0	-4
CCc1cc(C(c2ccc(OC)c(OC)c2)N2CCOCC2)c(NC(=O)c2ccccc2)s1 (stereo not drawn)	?	0	25	-1	-4	9	·	·
Cc1cc(-c2ccc(C)c(S(=O)(=O)NCCCN3CCN(c4ccccc4)CC3)c2)on1	1	15	3	-2	25	-26	·	·
CN(C)C=Nc1ccccc1C1C=NNC1=O (stereo not drawn)	9	-1	1	-10	-12	-1	·	·
COc1cc(N2CCCC2)c(OC)cc1/C=C1/NC(=S)NC1=O	0	-7	-10	32*	-11	-2	41*	36*
CCS(=O)c1ccccc1C(=O)OCC(=O)N1CCC(c2ccccc2)=N1 (stereo not drawn)	·	14	·	·	·	7	·	·
O=c1c2ccc([N+](=O)[O-])cc2ncn1CCOc1ccc(Cl)cc1	7	15	5	26*	63*	6	44*	62*
COc1ccccc1C(=O)COC(=O)c1cccc(-n2cnnn2)c1	·	-5	·	·	·	-6	·	·
Cc1c(NC(=O)C(C)Oc2cccc(F)c2)c(=O)n(-c2ccccc2)n1C (stereo not drawn)	·	-5	·	·	·	-8	·	·
COc1ccc(NC(=O)N(C)C[C@H]2Oc3ccc(NS(=O)(=O)c4c(C)noc4C)cc3C(=O)N([C@H](C)CO)C[C@@H]2C)cc1	·	2	·	·	·	10	·	·
CC(C)C1C(C#N)=C(N)SC(N)=C1C#N	6	-3	1	-3	-24	11	·	·
COc1ccc(OCc2nc(C#N)c(N3CCN(c4ccc(OC)cc4)CC3)o2)cc1	6	3	5	43*	17	6	48*	50*
O=[N+]([O-])c1ccccc1/C=N/NC1=NCCN1	-3	4	8	·	13	-8	·	·
COc1ccc(/C=N/Nc2ccc([N+](=O)[O-])cc2)cc1O	20	-97	28	30*	-6	10	37*	41*
CN(c1ccccc1)P(=O)(N(C)c1ccccc1)N(C)c1ccccc1	20	2	0	28*	66*	-54	34*	37*
N#Cc1nc(COc2ccc(F)cc2)oc1N1CCN(Cc2ccccc2)CC1	-1	8	-3	35*	·	-1	33*	52*
COc1ccc(/C=C/c2c(-c3ccc(OC)cc3)oc3ccc(-c4ccc(OC)cc4)cc23)cc1	-5	-3	-3	5	-14	15	·	·
COc1cccc(Oc2ccc(S(=O)(=O)N3CCCC3)cc2[N+](=O)[O-])c1	14	-21	5	31*	33	-12	-5	15
CC(=O)c1ccc(NC(=O)Nc2cccc(Cl)c2)cc1	67*	-120	36	29*	12	-145	37*	67*
O=C(Nc1nc2ccc(Br)cc2s1)c1ccco1	47	-90	14	-12	-9	-249	·	·
CCOC(=O)C1=C(C)Nc2ncnn2C1/C=C/c1ccccc1 (stereo not drawn)	38	5	20	-3	6	6	·	·
NS(=O)(=O)c1ccc(CCNC(=O)COC(=O)C2CCC2)cc1	6	-14	-5	38*	7	-8	-3	-5
Cc1cc2nc(-c3ccc(SCc4ccc(C#N)cc4)nc3)[nH]c2cc1C	·	-66	·	33*	56*	-66	55*	66*
COc1ccc(N(CC(=O)NC2CCCC2)C(=O)c2ccc(C)s2)c(OC)c1	-16	1	1	0	5	-18	·	·
CCCCN(C)CCCNC(=O)C1CCC(CNS(=O)(=O)c2c(C)cc(C)cc2C)CC1 (stereo not drawn)	1	0	6	-1	44	-5	·	·
SMILES	HSF1 activator	Jurkat NFkB inh	HSF1 inh	GPR7 antagonist	T cruzi repl	697 NFkB inh	GPR7 antag conf	MCHR1 antag
CC1(C)Cc2c(C#N)c(NCCN3CCOCC3)nc(-c3ccco3)c2CO1	7	15	7	-14	7	4	·	·
Fc1cc(Br)ccc1NC(=S)NCCc1ccccc1	1	-17	-3	38*	-6	-51	6	35*
OC(COCc1ccc(Cl)cc1)CN1CCN(CC(O)COCc2ccc(Cl)cc2)CC1 (stereo not drawn)	21	32	1	26*	18	-10	68*	73*
COc1ccc(C2=NN(c3nc(-c4ccc(CNC(C)=O)cc4)cs3)C(c3ccco3)C2)cc1 (stereo not drawn)	9	-12	16	0	11	-10	·	·
COc1ccc(NC(=O)CCC(=O)c2cccs2)cc1S(=O)(=O)Nc1ccc(Cl)cc1	35	11	13	6	6	-22	·	·
CN(C)c1cccc(NC2=CC(=[N+]3CCOCC3)CC(C)(C)C2)c1	2	8	-1	0	11	-7	·	·
CCCN(CC(=O)Nc1cccc(Br)c1)CC(=O)Nc1ccc(F)c(F)c1F	1	4	4	23*	11	1	31*	47*
CN1CCN(C2=Cc3ccccc3Sc3cc(F)c(Cl)cc32)CC1	4	-11	-11	27*	12	-16	38*	58*
Cc1ccc(Cn2nnc(C(=O)Nc3cccc(C)c3C)c2N)cc1	6	-10	0	61*	-56	9	77*	75*
Cc1ccccc1CSc1nc2[nH]ncc2c(=O)[nH]1	2	-4	3	-7	-2	13	·	·
CCCCNCC(O)(c1ccc(Cl)cc1)c1ccc(Cl)cc1	-4	-8	-5	27*	9	29	55*	64*
O=C(c1ccc2c(c1)OCO2)N(CC1CCCO1)C1(C(=O)NC2CCCCC2)CCCCC1 (stereo not drawn)	7	3	4	34*	9	19	29*	30*
CN(C)CCCCOc1ccc(Br)cc1Cl	3	-9	0	29*	39	13	17	18
Cc1ccccc1OC(C)C(=O)N1CCC(Cc2ccccc2)CC1 (stereo not drawn)	0	10	-7	28*	18	11	19	36*
